Source: ChEMBL document CHEMBL1132569

Tests used:
[1] = target: T1, Muscarinic acetylcholine receptor M4 (Homo sapiens) (UniProt P08173); experiment: Binding affinity at the NMS liganded human muscarinic acetylcholine receptor M4 was estimated as log affinity (log1/M)
T1 sequence (whole entry): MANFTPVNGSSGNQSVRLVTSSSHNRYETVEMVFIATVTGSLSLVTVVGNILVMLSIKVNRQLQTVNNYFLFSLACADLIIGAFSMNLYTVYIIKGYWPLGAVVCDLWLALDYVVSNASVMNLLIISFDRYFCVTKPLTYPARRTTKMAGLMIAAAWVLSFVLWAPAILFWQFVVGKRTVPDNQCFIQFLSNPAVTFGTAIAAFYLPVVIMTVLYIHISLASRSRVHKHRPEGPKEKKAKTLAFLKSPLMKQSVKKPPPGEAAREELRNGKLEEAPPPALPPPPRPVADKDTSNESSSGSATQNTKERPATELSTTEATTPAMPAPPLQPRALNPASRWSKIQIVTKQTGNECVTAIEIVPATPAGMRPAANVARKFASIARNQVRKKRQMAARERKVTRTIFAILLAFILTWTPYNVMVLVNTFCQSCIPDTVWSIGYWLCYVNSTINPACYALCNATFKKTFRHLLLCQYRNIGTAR
Method in brief: (§1)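 Equilibrium runs were ≥2 h with 2 × 10⁻⁴ M GTP and 0.1–0.7 nM ³H-NMS. Nonspecific binding was defined with 10⁻⁶ M QNB, and bound ligand was filtered and counted. Log affinities came from semiquantitative plus off-rate, quantitative equilibrium, or nonequilibrium assays, fitted by nonlinear least squares to the allosteric ternary complex model.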

[2] = target: T1, Muscarinic acetylcholine receptor M4 (Homo sapiens); experiment: Binding affinity at the unliganded human muscarinic acetylcholine receptor M4 was estimated as log affinity (log1/M); method in brief: as §1
[3] = target: T1, Muscarinic acetylcholine receptor M4 (Homo sapiens); experiment: Cooperativity with NMS at human muscarinic acetylcholine receptor M4
Method in brief: (§2)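 Equilibrium ³H-NMS binding in CHO membranes expressing human m1–m5 receptors was measured with and without ACh, alone and with three agent concentrations. Data were converted to affinity ratios, meaning apparent primary-ligand affinity with agent divided by affinity without it.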

[4] = target: T1, Muscarinic acetylcholine receptor M4 (Homo sapiens); experiment: Cooperativity with acetylcholine at human muscarinic acetylcholine receptor M4; method in brief: as §2
[5] = target: Muscarinic acetylcholine receptor M3 (Homo sapiens) (UniProt P20309); experiment: Cooperativity with NMS at human muscarinic acetylcholine receptor M3; method in brief: as §2
[6] = target: Muscarinic acetylcholine receptor M3 (Homo sapiens) (UniProt P20309); experiment: Cooperativity with acetylcholine at human muscarinic acetylcholine receptor M3; method in brief: as §2
[7] = target: Muscarinic acetylcholine receptor M3 (Homo sapiens) (UniProt P20309); experiment: Binding affinity at the NMS liganded human muscarinic acetylcholine receptor M3 was estimated as log affinity (log1/M); method in brief: as §1
[8] = target: Muscarinic acetylcholine receptor M3 (Homo sapiens) (UniProt P20309); experiment: Binding affinity at the unliganded human muscarinic acetylcholine receptor M3 was estimated as log affinity (log1/M); method in brief: as §1
[9] = target: T2, Muscarinic acetylcholine receptor M5 (Homo sapiens) (UniProt P08912); experiment: Binding affinity at the NMS liganded human muscarinic acetylcholine receptor M5 was estimated as log affinity (log1/M); method in brief: as §1
T2 sequence (whole entry): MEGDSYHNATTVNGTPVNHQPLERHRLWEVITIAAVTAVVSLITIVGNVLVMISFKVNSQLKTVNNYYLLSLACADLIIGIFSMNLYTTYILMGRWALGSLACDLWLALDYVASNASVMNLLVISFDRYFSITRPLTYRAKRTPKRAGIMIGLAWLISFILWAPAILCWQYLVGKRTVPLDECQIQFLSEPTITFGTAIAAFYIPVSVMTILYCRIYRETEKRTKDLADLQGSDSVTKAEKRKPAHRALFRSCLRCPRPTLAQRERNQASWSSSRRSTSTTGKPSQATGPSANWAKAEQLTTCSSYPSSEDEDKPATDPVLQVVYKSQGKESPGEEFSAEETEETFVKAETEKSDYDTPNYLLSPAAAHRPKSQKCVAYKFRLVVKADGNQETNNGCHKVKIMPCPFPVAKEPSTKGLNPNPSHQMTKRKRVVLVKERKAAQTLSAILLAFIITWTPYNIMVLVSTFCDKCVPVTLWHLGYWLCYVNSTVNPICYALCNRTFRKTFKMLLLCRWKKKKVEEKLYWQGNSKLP

[10] = target: T2, Muscarinic acetylcholine receptor M5 (Homo sapiens); experiment: Binding affinity at the unliganded Muscarinic acetylcholine receptor M5 was estimated as log affinity (log1/M); method in brief: as §1
[11] = target: T2, Muscarinic acetylcholine receptor M5 (Homo sapiens); experiment: Cooperativity with NMS at Muscarinic acetylcholine receptor M5; method in brief: as §2
[12] = target: T2, Muscarinic acetylcholine receptor M5 (Homo sapiens); experiment: Cooperativity with acetylcholine at Muscarinic acetylcholine receptor M5; method in brief: as §2
[13] = target: T3, Muscarinic acetylcholine receptor M2 (Homo sapiens) (UniProt P08172); experiment: Binding affinity at the NMS liganded human muscarinic acetylcholine receptor M2 was estimated as log affinity (log1/M); method in brief: as §1
T3 sequence (whole entry): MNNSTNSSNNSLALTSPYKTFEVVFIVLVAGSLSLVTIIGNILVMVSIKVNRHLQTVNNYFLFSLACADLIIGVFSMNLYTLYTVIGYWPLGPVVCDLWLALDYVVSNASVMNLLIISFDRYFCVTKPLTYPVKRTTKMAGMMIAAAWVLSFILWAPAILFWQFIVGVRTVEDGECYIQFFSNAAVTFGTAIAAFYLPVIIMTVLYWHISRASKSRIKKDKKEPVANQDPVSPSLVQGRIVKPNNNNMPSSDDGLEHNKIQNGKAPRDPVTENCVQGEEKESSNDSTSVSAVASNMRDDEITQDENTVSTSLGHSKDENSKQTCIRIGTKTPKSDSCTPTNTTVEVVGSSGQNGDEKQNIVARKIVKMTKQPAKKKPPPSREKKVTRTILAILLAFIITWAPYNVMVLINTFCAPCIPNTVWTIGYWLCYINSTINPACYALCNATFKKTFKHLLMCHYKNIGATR

[14] = target: T3, Muscarinic acetylcholine receptor M2 (Homo sapiens); experiment: Binding affinity at the unliganded human muscarinic acetylcholine receptor M2 was estimated as log affinity (log1/M); method in brief: as §1
[15] = target: T3, Muscarinic acetylcholine receptor M2 (Homo sapiens); experiment: Cooperativity with NMS at human muscarinic acetylcholine receptor M2; method in brief: as §2
[16] = target: T3, Muscarinic acetylcholine receptor M2 (Homo sapiens); experiment: Cooperativity with acetylcholine at human muscarinic acetylcholine receptor M2; method in brief: as §2
[17] = target: T4, Muscarinic acetylcholine receptor M1 (Homo sapiens) (UniProt P11229); experiment: Binding affinity at the NMS liganded human muscarinic acetylcholine receptor M1 was estimated as log affinity (log1/M); method in brief: as §1
T4 sequence (whole entry): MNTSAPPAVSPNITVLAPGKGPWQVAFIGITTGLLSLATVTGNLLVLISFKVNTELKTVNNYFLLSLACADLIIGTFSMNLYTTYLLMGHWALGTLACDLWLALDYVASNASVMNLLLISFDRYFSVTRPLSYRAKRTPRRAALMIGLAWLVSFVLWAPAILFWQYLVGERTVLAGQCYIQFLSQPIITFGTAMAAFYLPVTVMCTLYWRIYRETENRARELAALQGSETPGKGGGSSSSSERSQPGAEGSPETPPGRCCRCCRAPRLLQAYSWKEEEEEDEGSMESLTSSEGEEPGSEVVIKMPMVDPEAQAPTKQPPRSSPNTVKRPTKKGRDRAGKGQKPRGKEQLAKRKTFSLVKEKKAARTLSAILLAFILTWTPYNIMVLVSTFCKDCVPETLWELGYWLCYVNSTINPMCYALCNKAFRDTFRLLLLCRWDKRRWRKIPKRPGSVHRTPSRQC

[18] = target: T4, Muscarinic acetylcholine receptor M1 (Homo sapiens); experiment: Binding affinity at the unliganded human muscarinic acetylcholine receptor M1 was estimated as log affinity (log1/M); method in brief: as §1
[19] = target: T4, Muscarinic acetylcholine receptor M1 (Homo sapiens); experiment: Cooperativity with NMS at human muscarinic acetylcholine receptor M1; method in brief: as §2
[20] = target: T4, Muscarinic acetylcholine receptor M1 (Homo sapiens); experiment: Cooperativity with acetylcholine at human muscarinic acetylcholine receptor M1; method in brief: as §2

Muscarinic acetylcholine receptor M3 (Homo sapiens), sequence (P20309 whole entry, looked up): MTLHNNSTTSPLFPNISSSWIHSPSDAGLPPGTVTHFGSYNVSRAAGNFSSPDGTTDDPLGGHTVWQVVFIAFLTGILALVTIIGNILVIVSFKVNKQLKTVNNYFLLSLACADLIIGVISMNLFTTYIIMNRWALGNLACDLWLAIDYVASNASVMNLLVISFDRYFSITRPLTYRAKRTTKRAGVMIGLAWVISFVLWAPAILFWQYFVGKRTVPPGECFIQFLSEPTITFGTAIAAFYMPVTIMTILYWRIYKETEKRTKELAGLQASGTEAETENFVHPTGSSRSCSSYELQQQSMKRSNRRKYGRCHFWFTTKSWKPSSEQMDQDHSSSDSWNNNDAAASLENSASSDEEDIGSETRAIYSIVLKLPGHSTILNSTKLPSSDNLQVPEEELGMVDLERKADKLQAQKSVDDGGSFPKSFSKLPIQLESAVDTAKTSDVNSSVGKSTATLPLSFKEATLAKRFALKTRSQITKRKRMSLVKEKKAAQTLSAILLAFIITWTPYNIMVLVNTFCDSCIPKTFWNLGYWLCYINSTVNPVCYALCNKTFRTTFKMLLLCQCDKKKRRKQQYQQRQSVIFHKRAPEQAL

Row | SMILES | Affinity [1] | Affinity [2] | Cooperativity [3] | Cooperativity [4] | Cooperativity [5] | Cooperativity [6] | Affinity [7] | Affinity [8] | Affinity [9] | Affinity [10] | Cooperativity [11] | Cooperativity [12] | Affinity [13] | Affinity [14] | Cooperativity [15] | Cooperativity [16] | Affinity [17] | Affinity [18] | Cooperativity [19] | Cooperativity [20]
1 | COc1cc2c(cc1OC)[C@@]13CC[N+]4(Cc5ccccc5)CC5=CCO[C@H]6CC(=O)N2[C@H]1[C@H]6[C@H]5C[C@@H]34 (stereo not given in full) | 4.5 | 4.5 | 1.19 | 0.8 | 0.8 | 2 | 3.8 | > 4 | 3.7 | 3.7 | 1.19 | 0.8 | 4.8 | 4.6 | > 2 | 0.8 | 4.4 | < 4.6 | 0.8 | 0.8
2 | COc1cc2c(cc1OC)[C@@]13CC[N+]4(C)CC5=CCO[C@H]6CC(=O)N2[C@H]1[C@H]6[C@H]5C[C@@H]34 (stereo not given in full) | 4.4 | 4.3 | 1.19 | 0.8 | 1.19 | 2 | 3.6 | 3.5 | 2.9 | 3.3 | 0.8 | < 0.2 | 4.5 | 4 | > 2 | 0.8 | 4 | 4 | 1.19 | 0.8
3 | COc1cc2c(cc1OC)[C@@]13CC[N+]4([O-])CC5=CCO[C@H]6CC(=O)N2[C@H]1[C@H]6[C@H]5C[C@@H]34 (stereo not given in full) | 3.7 | 3.7 | 1.19 | 2 | 1.19 | > 2 | 2.8 | 2.8 | 2.7 | 2.5 | 2 | 0.8 | 3.3 | 2.7 | > 2 | 0.8 | 3.6 | 3.4 | 2 | 1.19
